Tests used:
Format in all cases: functional, cell-based
[1] = target: T1, Sulfonylurea receptor 1, Kir6.2 (Homo sapiens) (UniProt Q14654+Q09428); assay: Antiarrhythmic effect in hSUR1/hKir6.2 (pancreatic KATP channel) transfected in CHO cells at a dose of 0.1 uM; conditions: at 0.1 µM
Summary of the method: (§1)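 CHO cells stably expressing SUR1/Kir6.2, seeded the day before and washed three times in PBS. Loaded with voltage dye DiBAC4(3), added as a 10 µM solution, with diazoxide, added as a 400 µM solution, both in PBS; 30 min at 37 °C. Compound added after 4 min of baseline. Fluorescence read with 488 nm excitation every 20 s for 20 min. Mean of at least four experiments.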

[2] = target: T1, Sulfonylurea receptor 1, Kir6.2 (Homo sapiens); assay: Antiarrhythmic effect in hSUR1/hKir6.2 (pancreatic KATP channel) transfected in CHO cells at a dose of 1 uM; conditions: at 1 µM; summary of the method: as §1
[3] = target: T1, Sulfonylurea receptor 1, Kir6.2 (Homo sapiens); assay: Antiarrhythmic effect in hSUR1/hKir6.2 (pancreatic KATP channel) transfected in CHO cells at a dose of 10 uM; conditions: at 10 µM; summary of the method: as §1
[4] = target: T1, Sulfonylurea receptor 1, Kir6.2 (Homo sapiens); assay: Antiarrhythmic effect in hSUR1/hKir6.2 (pancreatic KATP channel) transfected in CHO cells at 1 nM
Summary of the method: (§2)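 CHO cells stably expressing SUR1/Kir6.2, seeded the day before and washed three times with PBS. Loaded with DiBAC4(3) plus diazoxide in PBS for 30 min at 37 °C. Membrane-potential fluorescence read with 488 nm excitation; compound added at 4 min, then readings every 20 s for 20 min. Mean of at least four experiments.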

[5] = target: T1, Sulfonylurea receptor 1, Kir6.2 (Homo sapiens); assay: Antiarrhythmic effect in hSUR1/hKir6.2 (pancreatic KATP channel) transfected in CHO cells at 3 nM; summary of the method: as §2

| Compound | inhibition [1] [%] | inhibition [2] [%] | inhibition [3] [%] | inhibition [4] [%] | inhibition [5] [%] |
| --- | --- | --- | --- | --- | --- |
| CN/C(S)=N/S(=O)(=O)c1cc(CCNC(=O)c2cc(Cl)ccc2OC)ccc1-c1ccccn1 | 6.6 | 24.4 | 91.4 | – | – |
| CN/C(S)=N/S(=O)(=O)c1cc(CCNC(=O)c2cc(Cl)ccc2OC)ccc1N1CCOCC1 | -1.6 | 26.7 | 89.1 | – | – |
| CN/C(S)=N/S(=O)(=O)c1cc(CCNC(=O)c2cc(Cl)ccc2OC)cc(OC)c1OC | -3.8 | -2.12 | -2.34 | – | – |
| CN/C(S)=N/S(=O)(=O)c1cccc(CCNC(=O)c2cc(Cl)ccc2OC)c1 | -4.1 | 1.9 | 52.7 | – | – |
| COc1ccc(Cl)cc1C(=O)NCCc1ccc(OC)c(S(=O)(=O)/N=C(/N)S)c1 | 1.6 | 11.2 | 64.7 | – | – |
| CCCOc1ccc(CCNC(=O)c2cc(Cl)ccc2OC)cc1S(=O)(=O)/N=C(\S)NC | 4.2 | 63.6 | 103 | – | – |
| CN/C(S)=N/S(=O)(=O)c1cc(CCNC(=O)c2cc(Cl)ccc2OC)ccc1OCCOC | 12.5 | 26.2 | 49.5 | – | – |
| CN/C(S)=N/S(=O)(=O)c1cc(CCNC(=O)c2cc(Cl)ccc2OC)ccc1S(C)(=O)=O | 1.8 | 1.1 | 16.4 | – | – |
| CCCc1ccc(CCNC(=O)c2cc(Cl)ccc2OC)cc1S(=O)(=O)/N=C(\S)NC | 2.3 | 41.5 | 97.1 | – | – |
| COc1ccc(Cl)cc1C(=O)NCCc1ccc(S(=O)(=O)NC(=O)NC2CCCCC2)cc1 | – | – | – | 24 | 73.3 |
| COc1ccc(Cl)cc1C(=O)NCCc1ccc(OC)c(S(=O)(=O)NC(=O)NC2CCCCC2)c1 | 65.5 | 92.8 | 81.7 | – | – |
| CCc1ccc(CCNC(=O)c2cc(Cl)ccc2OC)cc1S(=O)(=O)/N=C(\S)NC | 1.3 | 20.5 | 92.9 | – | – |
| CN/C(S)=N/S(=O)(=O)c1cc(CCNC(=O)c2cc(Cl)ccc2OC)c(C)c(C)c1OC | 0.8 | 6.1 | 64.9 | – | – |
| CN/C(S)=N/S(=O)(=O)c1cc(CCNC(=O)c2cc(Cl)ccc2OC)ccc1C(C)C | 12 | 29.3 | 92.4 | – | – |
| CN/C(S)=N/S(=O)(=O)c1cc(CCNC(=O)c2cc(Cl)ccc2OC)ccc1-c1cccnc1 | 4.4 | 10.2 | 62.3 | – | – |
| CNC(=O)NS(=O)(=O)c1cc(CCNC(=O)c2cc(Cl)ccc2OC)c(OC)cc1OC | -0.6 | 2.8 | 13.5 | – | – |
| C#Cc1ccc(CCNC(=O)c2cc(Cl)ccc2OC)cc1S(=O)(=O)/N=C(\S)NC | 3.3 | 3.4 | 27.6 | – | – |
| CN/C(S)=N/S(=O)(=O)c1cc(CCNC(=O)c2cc(Cl)ccc2OC)ccc1Cl | 2.3 | 2.8 | 40.1 | – | – |
| COc1ccc(Cl)cc1C(=O)NCCc1ccc(OC)c(S(=O)(=O)NC(=O)N(C)C)c1 | -3.6 | -3.2 | 25 | – | – |
| CN/C(S)=N/S(=O)(=O)c1cc(CCNC(=O)c2cc(Cl)ccc2OC)ccc1-c1ccccc1 | 9.4 | 33 | 67.7 | – | – |
| CN/C(S)=N/S(=O)(=O)c1cc(CCNC(=O)c2cc(Cl)ccc2OC)c(OC)c(C)c1OC | -2 | 6.7 | 47.8 | – | – |

Source: ChEMBL document CHEMBL1134386, “Cardioselective K(ATP) channel blockers derived from a new series of m-anisamidoethylbenzenesulfonylthioureas” (J Med Chem, 2001)
